ChEMBL document CHEMBL1136953, “Design, synthesis, and evaluation of N-acyl modified sialic acids as inhibitors of adenoviruses causing epidemic keratoconjunctivitis” (J Med Chem, 2009)
Active and inactive are the calls of the source. The calls are words filed in the database; no cut-off is given here.

What was measured:
[1] = system: Human adenovirus D37; test: Inhibition of [35S]labeled Human adenovirus type 37 virions binding to human corneal epithelial cells by liquid scintillation counting; type: functional, organism-based; conditions: Cornea, Epithelial cell
In short: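 ³⁵S-labeled Ad37 virions preincubated with ligand before being added to HCE cells. After incubation, unbound virions washed away and cell-associated radioactivity measured. Each run used a duplicate dilution series (2, 4, 8 and 16 mM), averaged from duplicates. Experiment repeated three times; large variation allowed only a rough activity estimate.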

[2] = system: Human adenovirus D37; test: Antiviral activity against Human adenovirus type 37 virions assessed as inhibition of viral infection in human corneal epithelial cells preincubated for 1 hr; type: functional, organism-based; conditions: Cornea, Epithelial cell
In short: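 Unlabeled Ad37 virions preincubated with a dilution series of ligand, then incubated with HCE cells. Unbound virions washed off; cell-associated virions allowed to infect. Infected cells stained with rabbit polyclonal anti-Ad37 serum and FITC-conjugated swine anti-rabbit IgG, then counted as fluorescent focus units under an immunofluorescence microscope. Duplicates within one experiment; experiment repeated twice.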

Compound	Activity [1]	Activity [2]
O=C(CO)N[C@H]1[C@H]([C@H](O)[C@H](O)CO)O[C@](O)(C(=O)O)C[C@@H]1O	inactive	–
CCCCC(=O)N[C@H]1[C@H]([C@H](O)[C@H](O)CO)O[C@](OC)(C(=O)O)C[C@@H]1O	inactive	–
CC(=O)N[C@H]1[C@H]([C@@H](O)[C@@H](O)CO)O[C@@](O)(C(=O)O)C[C@@H]1O	Active	Dose-dependent effect
CO[C@@]1(C(=O)O)C[C@H](O)[C@@H](NC(=O)c2ccccc2)[C@H]([C@H](O)[C@H](O)CO)O1	Active	inactive
COC(=O)N[C@H]1[C@H]([C@H](O)[C@H](O)CO)O[C@](OC)(C(=O)O)C[C@@H]1O	Active	Dose-dependent effect
CNC(=O)N[C@H]1[C@H]([C@H](O)[C@H](O)CO)O[C@](OC)(C(=O)O)C[C@@H]1O	inactive	–
CCC(=O)N[C@H]1[C@H]([C@H](O)[C@H](O)CO)O[C@](OC)(C(=O)O)C[C@@H]1O	Active	Dose-dependent effect
CO[C@@]1(C(=O)O)C[C@H](O)[C@@H](NC(=O)OC(C)(C)C)[C@H]([C@H](O)[C@H](O)CO)O1	inactive	–
CCCC(=O)N[C@H]1[C@H]([C@H](O)[C@H](O)CO)O[C@](OC)(C(=O)O)C[C@@H]1O	inactive	inactive
CO[C@@]1(C(=O)O)C[C@H](O)[C@@H](NC(=O)C(C)C)[C@H]([C@H](O)[C@H](O)CO)O1	inactive	inactive
